Screens deposited in PubChem by several laboratories.
697 NFkB inh = inhibitors of the PMA/ionomycin-induced NF-kB reporter in 697 B cells. AID 435022. 697 B-cell NF-kB luciferase reporter, 16 h. inhibition, % at 4 µM. 330,000 compounds, 0.33% hits; in the data active = inhibition above about 35%
HSF1 inhib = HSF1 inhibition; 300,000 compounds, 0.77% hits; AID 2098; NIH3T3-HGL HSE-luciferase, MG132-induced, luminescence 8 h; active compounds read low; activity change, negative = inhibition, % at 7.5 µM (by protocol);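 active = more than half of replicate wells show activity change below -50%, luminescence cut by over half; inconclusive = some wells, but at most half, below -50%; inactive = no replicate well below -50%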;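 note: luciferase reports HSF-1 transcriptional activity via heat shock element; 0% = median of DMSO wells and -100% = zero luminescence signal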
HSF-1 act = increases HSF-1 driven luciferase reporter signal; NIH3T3-HGL HSF-1 luciferase reporter, MG132, 8 h; 100% = twice DMSO control signal; activation, % at 9 µM; 300,000 compounds, 1.7% hits;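 active = mean replicate activation of at least 50% with a set share of replicates each reaching 50%; inconclusive = only one of those two conditions met; inactive = mean below 50% and too few replicates reaching it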;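 note: 0% = median of the neutral control wells and 100% = twice that signal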
T cruzi inh = T. cruzi replication inhibition; T. cruzi beta-gal in NIH3T3, luminescence, 90 h; inhibition, % (no concentration beside the values); 300,000 compounds, 1.4% hits;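 active = mean inhibition across valid replicates above about 55%, limit read from the data; inconclusive = mean below that limit but half or more replicates reach it; inactive = mean below it, under half of replicates reach it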;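 note: signal also drops with host cell toxicity which is not excluded here; 0% = plate median of DMSO wells and 100% = zero luminescence signal; higher percent means less beta-gal luminescence so fewer parasites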
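Material: NIH/3T3 host cells with β-galactosidase reporter T. cruzi; Input: 5,000 host fibroblasts per well; Medium: DMEM, 2% fetal bovine serum; Compound: 50 nL DMSO compound solution per well; Schedule: 3 h host attachment, then at least 90 h co-culture; Detection: luminescent β-galactosidase signal after 60 min lysis.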
GPR7 antag = antagonists of human GPR7 (neuropeptides B/W receptor 1). P48145. 290,000 compounds, 1.1% hits. inhibition, % at 4.4 µM. GPR7-expressing cells, fluorescence antagonist assay; in the data active = inhibition above about 16%, passing the limit was not always enough;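 note: cells stimulated with the agonist NPW; 0% = agonist with vehicle and 100% = vehicle without agonist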
Target sequence (P48145 whole entry, looked up): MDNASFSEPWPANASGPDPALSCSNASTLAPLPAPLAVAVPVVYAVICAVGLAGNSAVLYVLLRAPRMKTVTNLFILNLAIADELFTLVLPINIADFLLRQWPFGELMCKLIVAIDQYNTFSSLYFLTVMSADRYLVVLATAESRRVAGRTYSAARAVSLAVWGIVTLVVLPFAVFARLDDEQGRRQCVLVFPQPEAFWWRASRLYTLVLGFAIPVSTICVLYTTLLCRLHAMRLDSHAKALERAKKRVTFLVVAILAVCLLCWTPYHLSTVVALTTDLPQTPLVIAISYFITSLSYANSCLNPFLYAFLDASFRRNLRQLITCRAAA
Jurkat NFkB inh = lowers PMA/ionomycin-induced NF-kB signal in Jurkat cells; PMA/ionomycin-induced NF-kB luciferase reporter, luminescence; inhibition, % at 4 µM; 330,000 compounds, 0.53% hits; in the data active = inhibition above about 50%
Numbers without * were called inactive; ? = inconclusive; nt = not tested or not shown. Only some compounds are listed: those with a hit (about 4.8% of all), similar ones and a draw of the others.

SMILES | 697 NFkB inh | HSF1 inhib | HSF-1 act | T cruzi inh | GPR7 antag | Jurkat NFkB inh
CCC(CC)C(=O)Nc1ccc(Cl)c(Cl)c1 | -42 | -3 | 5 | 13 | -16 | -20
O=[N+]([O-])c1ccc(S(=O)(=O)N2CCN(c3ccnc4cc(Cl)ccc34)CC2)cc1 | 35 | 0 | 3 | 60* | 21 | 18
CCOC(=O)CNC(=O)CSc1nnc(C)c(=O)[nH]1 | -12 | -81* | -85 | -6 | 2 | -7
CC(C)[C@H](NC(=O)c1ccccc1)C(=O)OCC(=O)c1ccc(S(=O)(=O)N2CCCCC2)cc1 | 15 | 4 | 1 | -13 | nt | 12
COC(=O)C1=NN(C(=O)c2ccc(C)cc2)C(O)(c2ccc(Cl)cc2)C1 (stereo not drawn) | 24 | 120 | 147* | 7 | -3 | 10
CCCCCCCNC(=O)C1(CC2CC(c3cccc(Br)c3)=NO2)CCN(C(=O)c2ccccc2)CC1 (stereo not drawn) | 2 | 20 | -1 | 61* | nt | -1
C=CCn1c(Oc2cccc(C)c2)nc2c1c(=O)n(C)c(=O)n2C | -12 | -1 | 5 | 5 | 5 | -6
COc1ccc(-c2c[n+]3c(n2-c2ccccc2)CCCCC3)cc1 | -14 | -10 | -2 | ? | 2 | -1
CN(c1ccccc1)S(=O)(=O)c1ccc(C(=O)N2CCc3ccccc3C2)cc1 | -1 | -1 | 0 | 19 | 20* | -8
CCOC(=O)CC1C(=O)NCCN1c1nc2ccc(C)cn2c(=O)c1/C=C1\SC(=S)N(CC(C)C)C1=O (stereo not drawn) | 9 | -5 | 20 | nt | 8 | -16
Cc1ccc(NC(=O)NCC2CC2(Cl)Cl)cc1 (stereo not drawn) | -48 | 18 | 26 | 4 | 11 | -81
NC(=O)Cc1ccc(C(=O)c2ccc(Cl)cc2)s1 | 4 | -64* | -72 | -13 | 8 | -7
CC1CCCC(NC(=O)CN2CCN(S(=O)(=O)c3ccc(Br)s3)CC2)C1C (stereo not drawn) | 5 | nt | nt | nt | nt | 1
Cc1ccccc1NC(=O)c1nc[nH]c1C(=O)NCc1ccccc1 | -68 | 22 | 59* | -17 | -12 | -24
CCn1c(=O)c2cc(C(=O)N(C)c3ccc(OC)cc3OC)sc2c2ccccc21 | 6 | 6 | 3 | 33 | -16 | 6
Cc1cc(C)c(S(=O)(=O)c2ccccc2C(=O)O)c(C)c1 | 14 | 6 | 54* | -4 | -4 | 6
OC(COCc1ccccc1)CN1CCCCC1 (stereo not drawn) | 4 | -1 | -4 | -2 | -4 | 4
COc1ccc(C(=O)O)cc1S(=O)(=O)N1CCN(Cc2ccc3c(c2)OCO3)CC1 | 13 | nt | nt | nt | nt | 1
Cc1ccc(C2(C)NC(=O)N(CC(=O)N(C)CC(=O)Nc3cccc(F)c3)C2=O)cc1 (stereo not drawn) | 4 | nt | nt | nt | nt | -8
O=C(NCC1CCCO1)c1ccc([N+](=O)[O-])s1 (stereo not drawn) | 11 | 3 | -2 | 67* | -14 | 17
O=C(CSc1c2c(nc3ccc(Cl)cc13)CCCC2)NCCCN1CCOCC1 | -12 | 41 | 68* | 18 | -11 | 2
CCC(C)(C)n1nnnc1C(c1ccccc1)N1CCN(Cc2ccccc2)CC1 (stereo not drawn) | -12 | 0 | 12 | 1 | 7 | -4
Cc1ccc(C(=O)CSc2nnc3n2CCCCC3)s1 | -21 | nt | nt | nt | nt | -36
CC(=O)Nc1ccc(S(=O)(=O)N2CCN(C(=O)CCC3CCCC3)CC2)cc1 | -15 | -1 | -2 | -6 | 20* | -8
COc1cc(/C=C2\COC/C(=C\c3cc(OC)c(OC)c(OC)c3)C2=O)cc(OC)c1OC | nt | -92* | -93 | 11 | -7 | nt
SMILES | 697 NFkB inh | HSF1 inhib | HSF-1 act | T cruzi inh | GPR7 antag | Jurkat NFkB inh
Cc1cc(NC(=O)CSc2ccc(-c3ccc(Br)cc3)nn2)no1 | -21 | 4 | -6 | 6 | 16 | -9
COC(=O)[C@H](CCSC)NC(=O)Nc1cccc(C)c1C | 0 | 40 | 96* | 9 | -9 | 6
CC(C)(C)OC(=O)N1CCC(CNC(=O)Nc2ccccc2)CC1 | 5 | 2 | 12 | -5 | -11 | -5
COc1cc(/C=C/c2nc3ccccc3s2)cc(OC)c1O | -5 | 0 | 32 | -2 | 0 | -138
Cc1ccc(C(=O)Nc2ccc(C(=O)O)cc2NC(=O)c2ccc(C)cc2)cc1 | -72 | -51* | -55 | -16 | -10 | 4
CSCc1cc(N(C)c2ccccc2)nc(-c2ccccn2)n1 | -6 | -14 | -4 | 60* | -3 | -10
Cc1ccccc1C(=O)O/N=C(\N)c1ccccc1 | -141 | 19 | 27 | 1 | 6 | -36
Cn1c(CNC(=O)OC(C)(C)C)n[nH]c1=S | -9 | -5 | -2 | -12 | -1 | 2
O=C1NC(N2CCOCC2)=N/C1=C/c1ccc2c(c1)OCO2 | -8 | 1 | 8 | -12 | -20 | -17
O=C(Nc1ccc2ccccc2c1)c1cn(-c2ccccc2)nc1-c1cccs1 | -41 | 2 | 28 | 60* | 5 | -14
COc1ccc(C2CC(c3ccc4ccccc4c3)=NN2C(=O)CN2CCC(C(N)=O)CC2)cc1 (stereo not drawn) | -28 | 31 | 36 | 9 | 1 | -52
Cc1ccc(NC(=O)c2ccccc2N(C)S(=O)(=O)c2ccccc2)c(C)c1 | 3 | 30 | 65* | 0 | 5 | -8
O=C(c1ccc([N+](=O)[O-])cc1[N+](=O)[O-])N1CCc2ccccc21 | -15 | -17 | -30 | 58* | -1 | 7
CCCCC[C@H]1CN(Cc2ccccc2)C(=O)[C@@H]1CC(=O)NCc1ccc(OC)cc1 | -10 | 5 | 4 | -1 | -2 | 11
O=C1N/C(=N\S(=O)(=O)c2ccccc2)S/C1=C\c1cc([N+](=O)[O-])ccc1O | 23 | -6 | 7 | 4 | 16 | 5
CC1=C(C)CC(C(=O)NCCc2ccc(F)cc2)C(C(=O)O)C1 (stereo not drawn) | -3 | 1 | -2 | -2 | -10 | 15
Cc1occc1C(=O)Nc1nnc(C(F)(F)F)s1 | -11 | -2 | 9 | -11 | -8 | -1
CN(C)CCCN(C(=O)c1ccc(S(=O)(=O)N2CCc3ccccc32)cc1)c1nc2c(Cl)cccc2s1 | 20 | 0 | 18 | 55* | 5 | 20
Cc1ccc(C)c(S(=O)(=O)NCc2ccc(C(=O)N3CCC(Cc4ccccc4)CC3)cc2)c1 | -19 | -7 | 6 | 64* | -5 | 17
CC1=CC(C)(C)N(C(=O)CCl)c2cc(C)ccc21 | 20 | 11 | 29 | 11 | 1 | 14
CN1c2ccccc2C(O)=C(C(=S)Nc2ccc(Cl)cc2)S1(=O)=O | 6 | 27 | 60* | -1 | 5 | -10
CC[C@H](C)Cc1cn([C@@H](CCCN=C(NC(=O)OC(C)(C)C)NC(=O)OC(C)(C)C)C(=O)NCCCCCCCCCCC(=O)N2CCN(C(=O)OC(C)(C)C)CC2)nn1 | -26 | -2 | -10 | 59* | nt | 30
